# Measured values published in ChEMBL document CHEMBL1143559, “Design of potent and selective 2-aminobenzimidazole-based p38alpha MAP kinase inhibitors with excellent in vivo efficacy” (J Med Chem, 2005).
# Tested on: Mus musculus
# Assay: In vivo threshold minimum effective dose for inhibition of LPS-induced TNF-alpha production in mice after oral administration
# Assay type: functional
# Details: not given
row,SMILES,TMED50
1,CC(C)(C)c1nc(-c2ccc(F)cc2F)c(-c2ccc3nc(N)n(S(=O)(=O)C(C)(C)C)c3c2)[nH]1.CS(=O)(=O)O,5.3 mg/kg
2,CCc1nc(-c2ccc(F)cc2)c(-c2ccc3nc(N)n(S(=O)(=O)C(C)C)c3c2)[nH]1.CS(=O)(=O)O,6.5 mg/kg
3,CC(C)S(=O)(=O)n1c(N)nc2ccc(-c3[nH]cnc3-c3ccccc3)cc21,19.8 mg/kg
4,CC(C)S(=O)(=O)n1c(N)nc2ccc(-c3[nH]cnc3-c3ccc(F)cc3)cc21.CS(=O)(=O)O.CS(=O)(=O)O,9.6 mg/kg
5,CC(C)S(=O)(=O)n1c(N)nc2ccc(-c3[nH]c(-c4c(Cl)cccc4Cl)nc3-c3ccccc3)cc21.CS(=O)(=O)O,2.5 mg/kg
6,CC(C)S(=O)(=O)n1c(N)nc2ccc(-c3[nH]c(C(C)(C)C)nc3-c3ccc(F)cc3)cc21.CS(=O)(=O)O.CS(=O)(=O)O,3.9 mg/kg
7,CS(=O)(=O)O.CS(=O)(=O)O.Nc1nc2ccc(-c3[nH]c(-c4c(F)cccc4F)nc3-c3ccccc3)cc2n1S(=O)(=O)C1CCCC1,5.1 mg/kg
8,CC(C)S(=O)(=O)n1c(N)nc2ccc(-c3[nH]c(C(C)(C)C)nc3-c3ccc(F)cc3F)cc21.CS(=O)(=O)O,2.2 mg/kg
9,CN(C)S(=O)(=O)n1c(N)nc2ccc(-c3[nH]c(-c4c(F)cccc4F)nc3-c3ccccc3)cc21.CS(=O)(=O)O.CS(=O)(=O)O,12.5 mg/kg
10,CC(C)S(=O)(=O)n1c(N)nc2ccc(-c3nc(-c4c(F)cccc4F)[nH]c3-c3ccccc3)cc21,5.2 mg/kg
11,CC(C)c1nc(-c2ccc(F)cc2)c(-c2ccc3nc(N)n(S(=O)(=O)C(C)C)c3c2)[nH]1.CS(=O)(=O)O,4.9 mg/kg
12,CC(C)CN1CCC(c2nc(-c3ccc4nc(N)n(S(=O)(=O)C(C)C)c4c3)c(-c3ccccc3)[nH]2)CC1,7.3 mg/kg

# Species on record: Mus musculus
# Assay: Inhibitory concentration against TNF-alpha production in mouse macrophages
# Assay type: functional
# Details: not given
row,SMILES,IC50
1,CC(C)(C)c1nc(-c2ccc(F)cc2F)c(-c2ccc3nc(N)n(S(=O)(=O)C(C)(C)C)c3c2)[nH]1.CS(=O)(=O)O,1.6 nM
2,CCc1nc(-c2ccc(F)cc2)c(-c2ccc3nc(N)n(S(=O)(=O)C(C)C)c3c2)[nH]1.CS(=O)(=O)O,47.2 nM
3,CC(C)S(=O)(=O)n1c(N)nc2ccc(-c3nc(C4CCNCC4)[nH]c3-c3ccccc3)cc21,2880 nM
4,CC(C)S(=O)(=O)n1c(N)nc2ccc(-c3[nH]cnc3-c3ccccc3)cc21,31.8 nM
5,CC(C)S(=O)(=O)n1c(N)nc2ccc(-c3[nH]cnc3-c3ccc(F)cc3)cc21.CS(=O)(=O)O.CS(=O)(=O)O,65.7 nM
6,CC(C)S(=O)(=O)n1c(N)nc2ccc(-c3[nH]c(-c4c(Cl)cccc4Cl)nc3-c3ccccc3)cc21.CS(=O)(=O)O,3.4 nM
7,CC(C)S(=O)(=O)n1c(N)nc2ccc(-c3[nH]c(C(C)(C)C)nc3-c3ccc(F)cc3)cc21.CS(=O)(=O)O.CS(=O)(=O)O,31.1 nM
8,CS(=O)(=O)O.CS(=O)(=O)O.Nc1nc2ccc(-c3[nH]c(-c4c(F)cccc4F)nc3-c3ccccc3)cc2n1S(=O)(=O)C1CCCC1,6 nM
9,CC(C)S(=O)(=O)n1c(N)nc2ccc(-c3c(-c4ccc(F)cc4)ncn3C)cc21,720 nM
10,CC(C)S(=O)(=O)n1c(N)nc2ccc(-c3[nH]c(C(C)(C)C)nc3-c3ccc(F)cc3F)cc21.CS(=O)(=O)O,6.2 nM
11,CN(C)S(=O)(=O)n1c(N)nc2ccc(-c3[nH]c(-c4c(F)cccc4F)nc3-c3ccccc3)cc21.CS(=O)(=O)O.CS(=O)(=O)O,8.8 nM
12,CC(C)S(=O)(=O)n1c(N)nc2ccc(-c3nc(-c4c(F)cccc4F)[nH]c3-c3ccccc3)cc21,10.3 nM
13,CC(C)c1nc(-c2ccc(F)cc2)c(-c2ccc3nc(N)n(S(=O)(=O)C(C)C)c3c2)[nH]1.CS(=O)(=O)O,28.6 nM
14,CC(C)CN1CCC(c2nc(-c3ccc4nc(N)n(S(=O)(=O)C(C)C)c4c3)c(-c3ccccc3)[nH]2)CC1,27.9 nM
15,CC(C)S(=O)(=O)n1c(N)nc2ccc(-c3c(-c4ccc(F)cc4)ncn3C3CCNCC3)cc21,4460 nM

# Tested on: Rattus norvegicus
# Assay: Inhibition of TNF-alpha production in rat joint after oral administration at 3 mg/Kg
# Assay type: functional
# Details: not given
row,SMILES,inhibition in vivo at 3 mg/kg
1,CC(C)(C)c1nc(-c2ccc(F)cc2F)c(-c2ccc3nc(N)n(S(=O)(=O)C(C)(C)C)c3c2)[nH]1.CS(=O)(=O)O,82%
2,CC(C)S(=O)(=O)n1c(N)nc2ccc(-c3[nH]c(C(C)(C)C)nc3-c3ccc(F)cc3F)cc21.CS(=O)(=O)O,81%
3,Cc1ccc(-n2nc(C(C)(C)C)cc2NC(=O)Nc2ccc(OCCN3CCOCC3)c3ccccc23)cc1 [DORAMAPIMOD],55%
4,OCCC#Cc1nc(-c2ccc(F)cc2)c(-c2ccncc2)n1CCCc1ccccc1 [RWJ-67657],< 50%

# Biological target: Cytochrome P450 3A4 (Homo sapiens, UniProt P08684)
# Assay: In vitro inhibitory concentration against Cytochrome P450 3A4
# Assay type: ADME
# Details: not given
# Chain of Cytochrome P450 3A4 (P08684 whole entry): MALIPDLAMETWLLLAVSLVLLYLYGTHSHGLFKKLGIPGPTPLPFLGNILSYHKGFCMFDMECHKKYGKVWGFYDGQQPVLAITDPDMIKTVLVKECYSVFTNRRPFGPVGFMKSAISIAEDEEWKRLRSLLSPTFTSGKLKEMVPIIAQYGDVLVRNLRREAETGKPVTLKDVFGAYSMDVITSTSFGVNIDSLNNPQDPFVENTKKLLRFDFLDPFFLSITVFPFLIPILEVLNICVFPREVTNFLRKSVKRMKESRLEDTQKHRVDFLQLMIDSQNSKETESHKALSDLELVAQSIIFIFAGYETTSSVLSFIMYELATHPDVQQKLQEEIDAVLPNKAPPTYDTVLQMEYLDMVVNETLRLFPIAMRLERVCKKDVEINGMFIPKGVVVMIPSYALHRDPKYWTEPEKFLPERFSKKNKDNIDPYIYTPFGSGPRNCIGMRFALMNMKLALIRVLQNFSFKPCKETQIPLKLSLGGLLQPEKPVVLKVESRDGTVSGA
row,SMILES,IC50
1,CCc1nc(-c2ccc(F)cc2)c(-c2ccc3nc(N)n(S(=O)(=O)C(C)C)c3c2)[nH]1.CS(=O)(=O)O,4400 nM
2,CC(C)S(=O)(=O)n1c(N)nc2ccc(-c3[nH]cnc3-c3ccccc3)cc21,1600 nM
3,CC(C)S(=O)(=O)n1c(N)nc2ccc(-c3[nH]cnc3-c3ccc(F)cc3)cc21.CS(=O)(=O)O.CS(=O)(=O)O,800 nM
4,CC(C)S(=O)(=O)n1c(N)nc2ccc(-c3[nH]c(C(C)(C)C)nc3-c3ccc(F)cc3)cc21.CS(=O)(=O)O.CS(=O)(=O)O,31800 nM
5,CS(=O)(=O)O.CS(=O)(=O)O.Nc1nc2ccc(-c3[nH]c(-c4c(F)cccc4F)nc3-c3ccccc3)cc2n1S(=O)(=O)C1CCCC1,13000 nM
6,CC(C)S(=O)(=O)n1c(N)nc2ccc(-c3nc(-c4c(F)cccc4F)[nH]c3-c3ccccc3)cc21,6300 nM
7,CC(C)c1nc(-c2ccc(F)cc2)c(-c2ccc3nc(N)n(S(=O)(=O)C(C)C)c3c2)[nH]1.CS(=O)(=O)O,6100 nM
8,CC(C)CN1CCC(c2nc(-c3ccc4nc(N)n(S(=O)(=O)C(C)C)c4c3)c(-c3ccccc3)[nH]2)CC1,5300 nM

# Tested on: not listed separately
# Assay: (§1) Area under concentration-curve (from 0-infinity) for a compound in plasma of rats after oral administration
# Assay type: ADME
# Design: time infinity, route oral
# Details: rat
row,SMILES,AUC 0-inf
1,CC(C)(C)c1nc(-c2ccc(F)cc2F)c(-c2ccc3nc(N)n(S(=O)(=O)C(C)(C)C)c3c2)[nH]1.CS(=O)(=O)O,28.3 µM·h
2,CC(C)S(=O)(=O)n1c(N)nc2ccc(-c3[nH]cnc3-c3ccccc3)cc21,3.7 µM·h
3,CC(C)S(=O)(=O)n1c(N)nc2ccc(-c3[nH]cnc3-c3ccc(F)cc3)cc21.CS(=O)(=O)O.CS(=O)(=O)O,1.4 µM·h
4,CC(C)S(=O)(=O)n1c(N)nc2ccc(-c3[nH]c(-c4c(Cl)cccc4Cl)nc3-c3ccccc3)cc21.CS(=O)(=O)O,17 µM·h
5,CC(C)S(=O)(=O)n1c(N)nc2ccc(-c3[nH]c(C(C)(C)C)nc3-c3ccc(F)cc3)cc21.CS(=O)(=O)O.CS(=O)(=O)O,13.5 µM·h
6,CS(=O)(=O)O.CS(=O)(=O)O.Nc1nc2ccc(-c3[nH]c(-c4c(F)cccc4F)nc3-c3ccccc3)cc2n1S(=O)(=O)C1CCCC1,0.9 µM·h
7,CC(C)S(=O)(=O)n1c(N)nc2ccc(-c3[nH]c(C(C)(C)C)nc3-c3ccc(F)cc3F)cc21.CS(=O)(=O)O,14.6 µM·h
8,CN(C)S(=O)(=O)n1c(N)nc2ccc(-c3[nH]c(-c4c(F)cccc4F)nc3-c3ccccc3)cc21.CS(=O)(=O)O.CS(=O)(=O)O,9.8 µM·h
9,CC(C)c1nc(-c2ccc(F)cc2)c(-c2ccc3nc(N)n(S(=O)(=O)C(C)C)c3c2)[nH]1.CS(=O)(=O)O,12.8 µM·h

# Biological target: Mitogen-activated protein kinase 14 (Homo sapiens, UniProt Q16539)
# Assay: Inhibition of human recombinant Mitogen activated protein kinase p38 alpha activity using ATP[gamma-33P] and EGFR 21mer-peptide
# Details: not given
# Method in brief: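 Recombinant human p38α, filter binding format with ATP[γ-33P] and EGFR 21-mer peptide substrate; IC50 in nM, n determinations per compound.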
# Chain of Mitogen-activated protein kinase 14 (Q16539 whole entry): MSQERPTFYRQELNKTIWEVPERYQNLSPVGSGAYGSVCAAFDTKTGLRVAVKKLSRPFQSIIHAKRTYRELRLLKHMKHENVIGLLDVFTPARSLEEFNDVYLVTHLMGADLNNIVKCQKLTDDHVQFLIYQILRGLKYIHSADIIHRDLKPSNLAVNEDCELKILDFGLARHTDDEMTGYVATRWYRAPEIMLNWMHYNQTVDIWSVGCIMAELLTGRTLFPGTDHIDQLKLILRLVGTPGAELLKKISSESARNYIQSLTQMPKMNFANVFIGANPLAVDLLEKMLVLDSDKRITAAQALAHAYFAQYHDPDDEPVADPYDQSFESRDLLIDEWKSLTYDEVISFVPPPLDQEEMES
row,SMILES,IC50
1,CC(C)(C)c1nc(-c2ccc(F)cc2F)c(-c2ccc3nc(N)n(S(=O)(=O)C(C)(C)C)c3c2)[nH]1.CS(=O)(=O)O,4.8 nM
2,CCc1nc(-c2ccc(F)cc2)c(-c2ccc3nc(N)n(S(=O)(=O)C(C)C)c3c2)[nH]1.CS(=O)(=O)O,4.7 nM
3,CC(C)S(=O)(=O)n1c(N)nc2ccc(-c3nc(C4CCNCC4)[nH]c3-c3ccccc3)cc21,2.7 nM
4,CC(C)S(=O)(=O)n1c(N)nc2ccc(-c3[nH]cnc3-c3ccccc3)cc21,4.2 nM
5,CC(C)S(=O)(=O)n1c(N)nc2ccc(-c3[nH]cnc3-c3ccc(F)cc3)cc21.CS(=O)(=O)O.CS(=O)(=O)O,4.3 nM
6,CC(C)S(=O)(=O)n1c(N)nc2ccc(-c3[nH]c(-c4c(Cl)cccc4Cl)nc3-c3ccccc3)cc21.CS(=O)(=O)O,15.3 nM
7,CC(C)S(=O)(=O)n1c(N)nc2ccc(-c3[nH]c(C(C)(C)C)nc3-c3ccc(F)cc3)cc21.CS(=O)(=O)O.CS(=O)(=O)O,15.9 nM
8,CS(=O)(=O)O.CS(=O)(=O)O.Nc1nc2ccc(-c3[nH]c(-c4c(F)cccc4F)nc3-c3ccccc3)cc2n1S(=O)(=O)C1CCCC1,19.9 nM
9,CC(C)S(=O)(=O)n1c(N)nc2ccc(-c3c(-c4ccc(F)cc4)ncn3C)cc21,20.7 nM
10,CC(C)S(=O)(=O)n1c(N)nc2ccc(-c3[nH]c(C(C)(C)C)nc3-c3ccc(F)cc3F)cc21.CS(=O)(=O)O,4.4 nM
11,CN(C)S(=O)(=O)n1c(N)nc2ccc(-c3[nH]c(-c4c(F)cccc4F)nc3-c3ccccc3)cc21.CS(=O)(=O)O.CS(=O)(=O)O,22.8 nM
12,CC(C)S(=O)(=O)n1c(N)nc2ccc(-c3nc(-c4c(F)cccc4F)[nH]c3-c3ccccc3)cc21,4.9 nM
13,CC(C)c1nc(-c2ccc(F)cc2)c(-c2ccc3nc(N)n(S(=O)(=O)C(C)C)c3c2)[nH]1.CS(=O)(=O)O,4.5 nM
14,CC(C)CN1CCC(c2nc(-c3ccc4nc(N)n(S(=O)(=O)C(C)C)c4c3)c(-c3ccccc3)[nH]2)CC1,5.5 nM
15,CC(C)S(=O)(=O)n1c(N)nc2ccc(-c3c(-c4ccc(F)cc4)ncn3C3CCNCC3)cc21,125 nM

# Tested on: Rattus norvegicus
# Assay: In vivo threshold minimum effective dose for inhibition of rat paw-swelling after oral bid dosing for 14 days
# Assay type: functional
# Details: not given
row,SMILES,TMED50
1,CC(C)(C)c1nc(-c2ccc(F)cc2F)c(-c2ccc3nc(N)n(S(=O)(=O)C(C)(C)C)c3c2)[nH]1.CS(=O)(=O)O,1.5 mg/kg
2,CC(C)S(=O)(=O)n1c(N)nc2ccc(-c3[nH]c(C(C)(C)C)nc3-c3ccc(F)cc3F)cc21.CS(=O)(=O)O,1.5 mg/kg
3,Cc1ccc(-n2nc(C(C)(C)C)cc2NC(=O)Nc2ccc(OCCN3CCOCC3)c3ccccc23)cc1 [DORAMAPIMOD],15 mg/kg
4,OCCC#Cc1nc(-c2ccc(F)cc2)c(-c2ccncc2)n1CCCc1ccccc1 [RWJ-67657],>30 mg/kg
5,COc1nccc(-c2c(-c3ccc(F)cc3)ncn2C2CCNCC2)n1 [SB-242235],5 mg/kg

# Tested on: Rattus norvegicus
# Assay: In vivo threshold minimum effective dose for inhibition of bone erosion and cartilage destruction in rat after oral bid dosing for 14 days
# Assay type: functional
# Details: not given
row,SMILES,TMED50
1,CC(C)(C)c1nc(-c2ccc(F)cc2F)c(-c2ccc3nc(N)n(S(=O)(=O)C(C)(C)C)c3c2)[nH]1.CS(=O)(=O)O,4.2 mg/kg
2,CC(C)S(=O)(=O)n1c(N)nc2ccc(-c3[nH]c(C(C)(C)C)nc3-c3ccc(F)cc3F)cc21.CS(=O)(=O)O,8.1 mg/kg
3,Cc1ccc(-n2nc(C(C)(C)C)cc2NC(=O)Nc2ccc(OCCN3CCOCC3)c3ccccc23)cc1 [DORAMAPIMOD],30 mg/kg
4,OCCC#Cc1nc(-c2ccc(F)cc2)c(-c2ccncc2)n1CCCc1ccccc1 [RWJ-67657],>30 mg/kg
5,COc1nccc(-c2c(-c3ccc(F)cc3)ncn2C2CCNCC2)n1 [SB-242235],7 mg/kg

# Tested on: not listed separately
# Assay: as §1
# Assay type: ADME
# Design: route oral, time infinity
# Details: rat
row,SMILES,AUC 0-inf
1,CC(C)S(=O)(=O)n1c(N)nc2ccc(-c3nc(-c4c(F)cccc4F)[nH]c3-c3ccccc3)cc21,5.4 µM·h

# Tested on: not listed separately
# Assay: Bioavailability of compound in rat plasma after oral administration
# Assay type: ADME, organism-based
# Details: not given
row,SMILES,bioavailability
1,CC(C)S(=O)(=O)n1c(N)nc2ccc(-c3[nH]c(-c4c(Cl)cccc4Cl)nc3-c3ccccc3)cc21.CS(=O)(=O)O,55%
